Results on eleven compounds are retold here after ChEMBL document CHEMBL3085685, “In vitro and in vivo antileishmanial and trypanocidal studies of new N-benzene- and N-naphthalenesulfonamide derivatives” (J Med Chem, 2013).

Data set [1] is described as follows: Cytotoxicity against mouse J774 cells assessed as reduction of cell viability after 24 hrs by resazurin dye-based fluorometric analysis. In a few lines:
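J774 macrophages in RPMI 1640 with 10% heat-inactivated FBS, seeded at 5 × 10^4 cells/well and attached 24 h at 37 °C, 5% CO2. Medium swapped for drug dilutions for 24 h. Then 2.5 mM resazurin stock added for 3 h, fluorescence read at 535 nm excitation / 590 nm emission. Triplicate; CC50 from probit analysis.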

The test system of the next data set is Leishmania guyanensis. Put plainly: Leishmanicidal activity against extracellular promastigote stage of Leishmania guyanensis 141/93 assessed as reduction of parasite load after 48 hrs by resazurin dye-based fluorometric analysis. It is filed as functional, organism-based. The essentials: (§1)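 Log-phase promastigotes cultured in Schneider's medium with 20% heat-inactivated FBS at 26 °C, 2.5 × 10^5 per well. DMSO-dissolved compounds added as 2-fold serial dilutions, final DMSO ≤0.2% (v/v), 48 h at 26 °C. Growth read by 2.5 mM resazurin stock, fluorescence 535/590 nm. Triplicate; IC50 by probit analysis.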

The test system of another data set is Leishmania infantum. Kind of data set: Leishmanicidal activity against extracellular promastigote stage of Leishmania infantum MCAN/ES/96/BCN150 assessed as reduction of parasite load after 48 hrs by resazurin dye-based fluorometric analysis. Type of data set: functional, organism-based. In a few lines:
as §1
For orientation: The colour change of resazurin is a common sign of viable cells or microbes.

The subject of the next data set is Leishmania braziliensis. Kind of data set: Leishmanicidal activity against extracellular promastigote stage of Leishmania braziliensis 2903 assessed as reduction of parasite load after 48 hrs by resazurin dye-based fluorometric analysis. It is filed as functional, organism-based. In a few lines: as §1
For another data set, the system named is Leishmania amazonensis. Kind of data set: Leishmanicidal activity against extracellular promastigote stage of Leishmania amazonensis MHOM/Br/79/Maria assessed as reduction of parasite load after 48 hrs by resazurin dye-based fluorometric analysis. It is filed as functional, organism-based. In a few lines: as §1
The nature of data set [2]: Cytotoxicity against mouse NCTC-929 cells assessed as reduction of cell viability after 24 hrs by resazurin dye-based […]. In a few lines:
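NCTC clone 929 fibroblasts in DMEM with 10% FBS and 2 mM L-glutamine, plated at 3 × 10^4 cells/well and grown overnight at 37 °C, 5% CO2. Compounds in fresh medium for 24 h, then 2 mM resazurin solution added for 3 h. Absorbance read at 570 and 595 nm; CC50 taken as 50% viability loss versus untreated cells, by probit analysis.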

Another data set has as its system Trypanosoma cruzi. Kind of data set: Trypanocidal activity against extracellular epimastigote stage of Trypanosoma cruzi CL-B5 assessed as reduction of parasite load after 72 hrs by CPRG-based colorimetric analysis.
[3] abbreviates: Leishmania guyanensis, 141/93, 48 h, read-out: IC50.
The mark [4] stands for this setting: Leishmania infantum, MCAN/ES/96/BCN150, 48 h, read-out: IC50.
The mark [5] stands for this setting: Leishmania braziliensis, 2903, 48 h, read-out: IC50.
Where [6] appears, read: Leishmania amazonensis, MHOM/Br/79/Maria, 48 h, read-out: IC50.
The mark [7] stands for this setting: Trypanosoma cruzi, CL-B5, 72 h, read-out: IC50.

As usually defined, the CC50 is the concentration at which the toxic effect on the cells reaches its halfway point. What is called IC50 is the midpoint of a concentration-inhibition curve.

Regarding `Cc1cc2cc(NS(=O)(=O)c3ccc(F)cc3)ccc2[nH]1`, the 50% cytotoxic concentration (CC50) at 24 h in data set [1] turned out to be 40.4 µM. For the same compound, the half-maximal inhibitory concentration (IC50) stood at 117 µM with Leishmania guyanensis (setting [3]), 34.5 µM in the data set on Leishmania infantum (setting [4]), 42.7 µM in the data set on Leishmania braziliensis (setting [5]) and 12.5 µM in the data set on Leishmania amazonensis (setting [6]).
The corresponding values for `Cc1cc2cc(NS(=O)(=O)c3ccc(Cl)cc3)ccc2[nH]1` are 195 µM, 10.4 µM, 12.4 µM, 23 µM and 18.2 µM.
`Cc1cc2cc(NS(=O)(=O)c3cccc4ccccc34)ccc2[nH]1`: the CC50 at 24 h in data set [1] stood at 24.6 µM. The IC50 was determined as 13.6 µM with Leishmania guyanensis (setting [3]), 11.9 µM in the data set with Leishmania infantum (setting [4]), 11.6 µM in the data set on Leishmania braziliensis (setting [5]) and 7.4 µM in the data set on Leishmania amazonensis (setting [6]).
In the case of `O=C(Cn1ccnc1[N+](=O)[O-])NCc1ccccc1` [BENZNIDAZOLE], the half-maximal cytotoxic concentration (CC50) at 24 h in data set [1] is ≥ 300 µM; in data set [2], > 194 µM.
On to `O=S(=O)(Nc1nccc2ccccc12)c1ccccc1`, for which, in data set [1], the CC50 at 24 h was ≥ 300 µM. The concentration for half-maximal inhibition (IC50) with Leishmania guyanensis (setting [3]) is 93.5 µM; in the data set on Leishmania infantum, “Not Active”; in the data set on Leishmania braziliensis (setting [5]), 162 µM; in the data set on Leishmania amazonensis (setting [6]) it was 93.5 µM.
For the compound `Cc1cc2cc(NS(=O)(=O)c3ccc([N+](=O)[O-])cc3)ccc2[nH]1`, in data set [1], the CC50 at 24 h was determined as 132 µM. In addition, the IC50 with Leishmania guyanensis (setting [3]) turned out to be 19.6 µM; in the data set on Leishmania infantum (setting [4]), 35.2 µM; in the data set on Leishmania braziliensis (setting [5]) it was 16.8 µM; in the data set with Leishmania amazonensis (setting [6]), 15.8 µM.
The corresponding values for `O=S(=O)(Nc1ccc2nccnc2c1)c1ccc(F)cc1` are 43.9 µM, 29.8 µM, 33.4 µM, 13.4 µM and 14.2 µM.
In the case of `O=S(=O)(c1cccc2ccccc12)N1CCc2ccccc2C1`, the IC50 in the data set on Trypanosoma cruzi (setting [7]) was 114 µM; in the data set on Leishmania guyanensis, “Not Active”; in the data set with Leishmania infantum, “Not Active”; in the data set on Leishmania braziliensis, “Not Active”; in the data set with Leishmania amazonensis, “Not Active”. The CC50 at 24 h in data set [1] was ≥ 300 µM; in data set [2], > 310 µM.
For the compound `O=[N+]([O-])c1ccc(S(=O)(=O)Nc2ccc3nccnc3c2)cc1`, the IC50 result in the data set with Trypanosoma cruzi is “Not Active”; in the data set with Leishmania guyanensis (setting [3]) it was 101 µM; in the data set with Leishmania infantum (setting [4]), 81.7 µM; in the data set on Leishmania braziliensis (setting [5]), 60.8 µM; in the data set with Leishmania amazonensis (setting [6]), 198 µM. Also, the CC50 at 24 h in data set [1] was ≥ 300 µM.
Take `O=[N+]([O-])c1ccc(S(=O)(=O)Nc2nccc3ccccc23)cc1`: the IC50 in the data set on Trypanosoma cruzi (setting [7]) was 136 µM; in the data set on Leishmania guyanensis (setting [3]), 24.6 µM; in the data set with Leishmania infantum (setting [4]) it was 39.5 µM; in the data set on Leishmania braziliensis (setting [5]), 42.5 µM; in the data set with Leishmania amazonensis (setting [6]), 27 µM. Moreover, in data set [1], the CC50 at 24 h turned out to be 41.3 µM.
As to `O=S(=O)(Nc1cccc2cnccc12)c1ccc(Cl)cc1`, the CC50 at 24 h in data set [1] was 60.8 µM. In addition, the IC50 stood at 22.6 µM in the data set on Leishmania guyanensis (setting [3]), 21 µM in the data set with Leishmania infantum (setting [4]), 29.8 µM in the data set on Leishmania braziliensis (setting [5]) and 8.4 µM in the data set with Leishmania amazonensis (setting [6]).
